Laboratory results: PMC6282495 (Clinical Pharmacology and Therapeutics, 2018)
“Also recorded” adds a separate entry of the source. Like-named read-outs stand apart in the source and are kept apart here. Values belong to the compound of their own block, whether it stands above or below them.

Tests used:
[1] = AZD7986 plasma pharmacokinetics; assay type: in vivo, human
Summary of the method: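 Healthy male subjects received oral AZD-class test compound. In Part I, single doses of 5–65 mg were given to cohorts of nine, three of them on placebo, with plasma sampled up to 96 h. In Part II, 10, 25 or 40 mg were given once daily for 21 or 28 days, with sampling up to 24 h after the first dose and 96 h after the last. Steady state was checked from predose levels on Days 18–20 and 21/28. Parameters came from noncompartmental analysis.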

Population PK model = assay type: in vivo, human
Summary of the method: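 Pooled Part I and II plasma concentrations (5–65 mg single doses; 10–40 mg once daily) were fitted with a three-compartment model. It had first-order absorption with lag, a dose-dependent bioavailability power model (relative bioavailability at 5 mg fixed to 1), and volumes per kg bodyweight. Slow peripheral volume and bioavailability were allowed to change between first dose and steady state. Interindividual variability was on Vc, CL, Frel, ka and Alag, with additive log-scale error. Estimates carry 90% CI, with visual predictive checks from 1,000 simulations.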

[2] = tested on: whole blood neutrophil elastase (NE) activity; assay: Whole blood NE activity; assay type: in vivo, human
Summary of the method: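 Part II only: healthy males on 10, 25 or 40 mg once daily for 21 or 28 days, or placebo (pooled). Whole-blood NE activity was expressed as percent change from each subject's baseline, […]. The 25 and 40 mg cohorts had follow-up visits up to 1 month after leaving the unit. ANC-normalized activity was fitted with a transit-compartment maturation model in which plasma concentration inhibits entry into the first compartment via a sigmoid Hill function. Blood neutrophil half-life was fixed from literature and maximal inhibition was fixed at complete.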

[3] = Safety and tolerability in healthy subjects; assay type: in vivo, human
efflux transporters = assay: In-house data on efflux transporter substrate status; assay type: in vitro ADME
[4] = In-house data on metabolic clearance routes and plasma protein binding; assay type: in vitro ADME
[5] = tested on: activation of NSPs (NE, Pr3, and CatG) in human primary bone marrow-derived CD34+ neutrophil progenitor cells; details: cited from earlier work
DPP1 = details: once daily, 21 days of dosing; cited from earlier work
NSP activity = details: 21 days of dosing; cited from earlier work
[6] = cited from earlier work
[7] = between first dose and steady state

half-life ([1]; male, human, plasma, po, Terminal half-life, after a single oral dose): 1200 to 1560 min
Time of maximum plasma levels (Cmax) after dosing ([1]; oral dosing, healthy subjects): 0.5 to 1.5 h
Increase in oral bioavailability (Population PK model; between 5 and 65 mg, power model): ~2 fold
Fsteadystate_change, percent change in bioavailability (Population PK model; [7]): 24.3%
Vp,slow,steadystate_change, percent change in volume of slowly equilibrating tissue compartment (Population PK model; [7]): 34%
Alag, absorption lag time (Population PK model; population PK model estimate): 0.159 h
CL, apparent clearance from central compartment (Population PK model; population PK model estimate): 12.0 L/h
IIV Alag, interindividual variability in Alag (Population PK model; population PK model estimate): 21.3%
IIV CL, interindividual variability in CL (Population PK model; population PK model estimate): 22.2%
IIV Frel, interindividual variability in Frel (Population PK model; population PK model estimate): 18.2%
IIV Vc, interindividual variability in Vcentral (Population PK model; population PK model estimate): 53.6%
IIV ka, interindividual variability in ka (Population PK model; population PK model estimate): 28.8%
Qfast, apparent intercompartmental clearance between plasma and rapidly equilibrating tissues (Population PK model; population PK model estimate): 122 L/h
Qslow, apparent intercompartmental clearance between plasma and slowly equilibrating tissues (Population PK model; population PK model estimate): 14.7 L/h
Vc, apparent volume per kg bodyweight of central plasma compartment (Population PK model; population PK model estimate): 0.368 L/kg
Vp,fast, apparent volume per kg bodyweight of rapidly equilibrating tissue compartment (Population PK model; population PK model estimate): 2.45 L/kg
ka, absorption rate constant (Population PK model; population PK model estimate): 0.809 h⁻¹
Fslope, slope parameter for bioavailability vs. dose power model (Population PK model; relative to 5 mg single dose): 0.228
Vp,slow, apparent volume per kg bodyweight of slowly equilibrating tissue compartment (Population PK model; single dose, population PK model estimate): 1.97 L/kg
IIV IC50, interindividual variability in IC50 ([2]; PK-PD model): 33.3%
Saturable metabolic clearance routes or plasma protein binding [4]: does not indicate
Compound: Cn1c(=O)oc2ccc(-c3ccc(C[C@@H](C#N)NC(=O)[C@@H]4CNCCCO4)cc3)cc21 [AZD7986]
Observed reduction of whole blood NE activity, on average ([2]; 40 mg dose group, 28 days once daily): more than 50%
Recovery of NE activity after cessation of dosing ([2]; 25 and 40 mg cohorts, follow-up visits): recovers once treatment is stopped
nH, Hill coefficient ([2]; PK-PD model, Imax fixed to 1 (100%)): 0.697
Average time to steady state of whole blood NE activity after initiation of dosing ([2]; implied by estimated MTT, N and PK): about 25 days
Start of response in whole blood NE activity after treatment initiation ([2]; three active doses compared to placebo): ~12 days
Discontinuation of treatment due to skin AE of lichenoid drug eruption ([3]; 25 mg, Day 13): One subject
Skin findings of special interest seen in the highest dose group ([3]; Part II, 40 mg, number of subjects): four
Skin findings of special interest seen in subjects treated with AZD7986 ([3]; Part II, number of subjects): five of the six
Effect on the number of neutrophils in blood ([3]; Part II, repeated dosing): no clinically significant effect
Clinical laboratory results, 12-lead ECGs, telemetry results ([3]; Parts I and II): No trends were observed
Infection risk ([3]; Parts I and II): no signal of increased infection risk
Serious adverse events ([3]; Parts I and II): No serious adverse events
Mild gingival bleeding, AZD7986 versus placebo ([3]; gingival probing): no difference
Overall tolerability ([3]; single doses 5-65 mg, once daily 10-40 mg for 21 or 28 days): well tolerated
Substrate for efflux transporters (efflux transporters): may be a substrate for efflux transporters
Hill coefficient ([5]; NE, Pr3 and CatG): ~0.65
Extent of inhibition of activation of all three NSPs ([5]; concentration-dependent): completely inhibit
IC50 ([5]; read-out: IC50 for inhibition of NSP activation, NE, Pr3 and CatG): 60 to 200 nM

Compound: CC[C@@H](/C=C/C(=O)N1CCc2ccccc21)NC(=O)C1(N)CCOCC1 [GSK2793660]
DPP1 inhibition in whole blood (DPP1): sustained inhibition; also recorded: sustained, near‐complete
Effect on NSP activity (NSP activity): no clear effect
half-life ([6]; administered once daily): 1.5 h
Cases of skin desquamation [6]: seven
Downstream effect reported on skin [6]: epidermal desquamation on palmar and plantar surfaces
